From PubChem BioAssay AID1257 (The Scripps Research Institute Molecular Screening Center, 2008)
The other results are listed elsewhere or left out. Values without a mark were called inactive. Activity calls are given as the source filed them.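 How the source made its calls: active means mean inhibition of triplicate wells above the hit cutoff set in the primary screen (cut at about 17% in these data); inactive means the rest.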

Target: Neuropeptide Y receptor type 2 (Homo sapiens) (UniProt P49146)
Assay: blockers of human NPY-Y2 signalling – HEK293-CNG cells, membrane potential fluorescence, triplicate, confirmation (AID 1257);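 further: 0% = DMSO with NPY challenge and 100% = BIIE0246 high control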
Details: HEK293 NPY-Y2 CNG channel, at 2.8 µM, hits give high values
Procedure, shortened: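 System – HEK293 cells expressing NPY-Y2 receptor and CNG channel · Also added – NPY 8 nM plus isoproterenol 1 µM, Ro 20-1724 25 µM · Compound dosing – single nominal compound dose of 2.8 µM · Incubation – 60 min NPY incubation, room temperature · Technique – voltage-sensitive dye fluorescence · Measure – 30-min to baseline fluorescence ratio, control-normalized · Repeats – three replicates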

Sequence of Neuropeptide Y receptor type 2 (Homo sapiens) (P49146 whole entry, looked up): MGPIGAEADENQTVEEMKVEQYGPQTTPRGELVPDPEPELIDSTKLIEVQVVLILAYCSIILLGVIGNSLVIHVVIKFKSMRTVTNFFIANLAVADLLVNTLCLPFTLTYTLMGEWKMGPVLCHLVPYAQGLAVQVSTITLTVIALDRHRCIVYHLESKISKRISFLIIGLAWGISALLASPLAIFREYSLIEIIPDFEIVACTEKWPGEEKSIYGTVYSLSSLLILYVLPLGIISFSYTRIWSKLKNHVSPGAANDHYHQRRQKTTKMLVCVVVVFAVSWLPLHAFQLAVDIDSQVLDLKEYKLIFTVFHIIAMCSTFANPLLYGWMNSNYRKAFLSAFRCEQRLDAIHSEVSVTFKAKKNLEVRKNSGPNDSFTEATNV

Row | Compound | inhibition
1 | Cc1cc(C(=O)OCC(=O)N2c3ccccc3NC(=O)C2(C)C)c(C)n1-c1ccccc1 | 17.1%
2 | Cc1ccccc1OC(=O)Cn1c(C(F)(F)F)nc2ccccc21 | 3.55%
3 | O=C1CC(c2cccc(Cl)c2)CC(O)=C1C=Nc1ccccc1 (centres undefined) | 16.5%
4 | O=C(CC(O)(C(F)(F)F)C(F)(F)F)Nc1ccc(Cl)c(Cl)c1 | 8.21%
5 | CCCCC(O)(CCCC)C(=O)NN(C(=O)CCl)c1ccccc1 | 6.12%
6 | COc1ccc(/C=C/C(=O)NC(=S)NN2CCCCC2c2cccnc2)cc1 (centres undefined) | 63.5% (active)
7 | Cc1cc(C)nc(-n2ncc3c2CC(c2ccc(C(C)C)cc2)CC3=O)n1 (centres undefined) | 24.2% (active)
8 | Cc1ccc(C2=NN(C)c3nc4ccccc4n3C2)cc1 | 4.08%
9 | COc1ccc(-c2noc(COc3ccc(Cl)c(C)c3)n2)cc1 | 32.4% (active)
10 | O=S(=O)(Cc1cc(Sc2ccccc2)nc(-c2ccccc2)n1)c1ccccc1 | 7.19%
11 | CCOc1ccc(C(O)Cn2c(=N)n(CCN3CCCCC3)c3ccccc32)cc1 (centres undefined) | 14.8%
12 | N=c1n(Cc2ccc(Cl)cc2)c2ccccc2n1CC(O)c1ccco1 (centres undefined) | 17.8% (active)
13 | CCOc1ccc(S(=O)(=O)N/N=C(\C)c2ccc(Cl)c(Cl)c2Cl)cc1 | 16%
14 | N#Cc1ccc(N2Cc3ccccc3/C2=N/C(=O)Nc2ccc(Cl)cc2)cc1 | 144% (active)
15 | CCCCCNC(=O)Cc1ccc(OC)cc1 | -1.6%
16 | Cc1ccccc1N1CCN(CCCOc2ccc3c(C)cc(=O)oc3c2)CC1 | 21.9% (active)
17 | O=C(Oc1ccccc1)Oc1ccc2c(c1)oc(=O)c1ccccc12 | 6.38%

Row | Compound | inhibition
18 | COc1ccc(-c2nc3ccccc3n2CCC(C)C)cc1OC | 7.79%
19 | Cc1ccc(NC(=O)CN2CCC3(O)CCCCC3C2c2ccc3c(c2)OCO3)c(C)c1 (centres undefined) | 7.05%
20 | Cc1cccc(OCC(O)Cn2c(=N)n(CCN3CCOCC3)c3ccccc32)c1 (centres undefined) | 6.36%
21 | CCCc1nc(SCC(=O)Nc2ccccc2OC)c2c(=O)n(C)c(=O)n(C)c2n1 | 9.29%
22 | COc1cccc(-c2ccc(C#N)c(SCC(=O)NCCc3ccc(Cl)cc3)n2)c1 | 23.6% (active)
23 | COC(=O)c1ccc(CSc2nc3cc(Cl)ccc3o2)cc1 | 12.9%
24 | Cc1ccc(S(=O)(=O)N(Cc2ccc(Cl)cc2)c2ccccc2C(=O)NCc2cccnc2)cc1 | 21.4% (active)
25 | CCOC(=O)C(C)Sc1nc2ccccc2c(=O)n1CC1CCCCC1 (centres undefined) | 8.48%
26 | COc1ccc(NC(=O)/C(Cl)=C(/Cl)S(=O)Cc2ccc(C)cc2)cn1 (centres undefined) | 60.8% (active)
27 | c1ccc(-c2cc3c(NCC4COc5ccccc5O4)ncnc3s2)cc1 (centres undefined) | 15.2%
28 | CN(C)Cc1ccc(F)cc1Sc1cc(Cl)ccc1Cl | 9.81%
29 | Cc1ccc(CCC(=O)Nc2ncc(Cc3cc(Cl)ccc3Cl)s2)o1 | 28.3% (active)
30 | CC12CN(Cc3ccccc3)CC(C)(CN(Cc3ccccc3)C1)C2=NO | 10.7%
31 | O=C(Nc1nnc(SCc2c(Cl)cccc2Cl)s1)C1CCCO1 (centres undefined) | 15.9%
32 | COc1ccc(/C(N)=N/OC(=O)CCCc2ccccc2)cc1 | 8.36%
33 | C=CCNCCCCOc1ccccc1 | -1.34%
34 | N#Cc1ccc(C(c2nnnn2CCc2ccccc2)N2CCCCCC2)cc1 (centres undefined) | 7.32%
